This is a sample that favours compounds with a hit; in the whole collection about 2.4% have one here.
Scp-1 inhibitor = inhibitors of human Scp-1 phosphatase; Recombinant Scp1, phosphopeptide, malachite green phosphate absorbance; actives 0.88% (n = 340,000); inhibition, % at 20 µM;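 active = inhibition above about 50% at 20 µM, limit read from the data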;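 also: plate controls were DMSO wells with enzyme for no effect and wells lacking enzyme for full effect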
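System: SCP-1 catalytic domain; Reagent: Phospho 17-mer peptide substrate; Doses: one concentration, 20 µM, with 1.0% DMSO; Incubation: 45 min room-temperature reaction, 5 min colour, 30 min stabiliser; Signal: Phosphate-binding colour reagent, absorbance read at 630 nm.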
LMPTP block = LMPTP (human) inhibition; P24666; recombinant LMPTP-A, OMFP fluorogenic substrate, fluorescence intensity; inhibition, % at 20 µM; actives 0.22% (n = 360,000); AID 651560;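 active = compounds that cut the enzyme signal by at least half of the control window in the single-dose screen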;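 also: plate controls were DMSO wells with enzyme plus substrate for no effect and substrate without enzyme for full effect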
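Test system: LMPTP-A phosphatase enzyme; input: 0.625 nM LMPTP-A final; reagent: OMFP substrate, 400 µM final; compound dosing: 20 µM single dose, 3% DMSO; incubation: 50 min dark incubation at room temperature; measured by: endpoint fluorescence intensity from OMFP dephosphorylation; measure: % inhibition relative to no-enzyme and uninhibited control wells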
DNMT1 inh = DNMT1 (human) enzyme inhibition | DNMT1 molecular beacon, Hinp1I cleavage, fluorescence | P26358 | AID 588458 | actives 0.83% (n = 360,000) | inhibition (reported as % activation of signal), % at 10 µM; in the data active = inhibition above about 50%
NadD block = inhibitors of Staphylococcus aureus NadD | purified NadD enzyme, colorimetric absorbance read-out | actives 0.78% (n = 360,000) | AID 602399 | inhibition, % at 20 µM; in the data active = inhibition above about 26%
SUMO1-SIM PPI = alters human SUMO1 binding to SIM partners. P63165. SUMO1 binding to a labelled peptide, TR-FRET, 1 h. inhibition, % at 20 µM. actives 0.33% (n = 360,000); in the data active = inhibition above about 37%
STEP block = STEP (human) phosphatase inhibition; actives 0.25% (n = 360,000); inhibition, % at 20 µM; AID 588621; P54829; recombinant STEP, OMFP fluorogenic substrate, fluorescence;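 active = inhibition at 20 µM, scaled per plate between control wells, above about 37%, limit read from the data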;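 also: 0% = DMSO with enzyme and substrate and 100% = substrate only without enzyme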
Target sequence (P54829 whole entry, looked up): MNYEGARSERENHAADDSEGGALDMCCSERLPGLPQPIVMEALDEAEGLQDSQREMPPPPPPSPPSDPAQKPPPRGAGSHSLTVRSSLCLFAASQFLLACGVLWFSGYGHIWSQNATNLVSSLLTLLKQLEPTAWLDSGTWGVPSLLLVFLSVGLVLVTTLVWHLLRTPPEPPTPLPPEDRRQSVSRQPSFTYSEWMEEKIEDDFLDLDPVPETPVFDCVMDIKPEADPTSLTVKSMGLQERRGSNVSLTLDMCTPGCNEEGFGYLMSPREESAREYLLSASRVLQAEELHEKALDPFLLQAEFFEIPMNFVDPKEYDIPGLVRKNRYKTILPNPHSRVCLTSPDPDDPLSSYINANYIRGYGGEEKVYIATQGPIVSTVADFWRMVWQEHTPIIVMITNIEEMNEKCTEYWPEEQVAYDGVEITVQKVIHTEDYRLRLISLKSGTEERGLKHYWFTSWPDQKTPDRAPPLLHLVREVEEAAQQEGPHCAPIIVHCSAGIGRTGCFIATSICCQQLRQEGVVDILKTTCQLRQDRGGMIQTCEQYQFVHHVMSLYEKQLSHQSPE
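Also added – OMFP at 25 µM · Test system – STEP tyrosine phosphatase · Technique – FITC-channel fluorescence of OMFP product · Schedule – 20 min at room temperature, dark · Evaluation – control-normalized % inhibition with plate pattern correction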
* = called active by the depositor; ! = not confirmed by another sample.

CCN1CCN(C(=O)C2CCN(S(=O)(=O)N3CCC4(CC3)OCCO4)CC2)CC1 was read as Scp-1 inhibitor -9, LMPTP block 0, DNMT1 inh -2, NadD block -6, SUMO1-SIM PPI 6 and STEP block -2.
For CC1=NN(c2cccc([N+](=O)[O-])c2)C(=O)C1 the results were Scp-1 inhibitor -6, LMPTP block 2, DNMT1 inh -9, NadD block 1, SUMO1-SIM PPI 0 and STEP block 1.
For O=c1[nH]c2cc(Cl)ccc2n1-c1ccccc1 the results were Scp-1 inhibitor -13, LMPTP block 2, DNMT1 inh 1, NadD block -4, SUMO1-SIM PPI 40* and STEP block -7.
`O=C1C(F)=CC(COC(c2ccccc2)(c2ccccc2)c2ccccc2)OC1n1cc(F)c(=O)[nH]c1=O` (stereo not given) gave Scp-1 inhibitor -5, LMPTP block 2, DNMT1 inh 34, NadD block 51*, SUMO1-SIM PPI 12 and STEP block -3.
For CCCCCCC(=O)N1CCN(c2cc3c(cc2F)c(=O)c(C(=O)O)cn3CC)CC1 the results were Scp-1 inhibitor -6, LMPTP block 7, DNMT1 inh 3, NadD block 5, SUMO1-SIM PPI -1 and STEP block 5.
Cc1ccc(C(=O)Nc2nc(-c3ccco3)c(-c3ccco3)s2)o1 was read as Scp-1 inhibitor 21, LMPTP block 5, DNMT1 inh 16, NadD block 31*, SUMO1-SIM PPI 7 and STEP block 0.
`O=c1c2c3c(sc2n(CCN2CCCC2)c(=O)n1Cc1ccco1)CCCCC3` gave Scp-1 inhibitor 13, LMPTP block 2, DNMT1 inh 3, NadD block 2, SUMO1-SIM PPI 5 and STEP block 4.
For O=C1NC(=S)S/C1=C/c1ccc(N2CCOCC2)o1 the results were Scp-1 inhibitor 16, LMPTP block 5, DNMT1 inh -4, NadD block 3, SUMO1-SIM PPI -15 and STEP block -7.
For CC(C)OCCCNC(=O)CN1C(=O)COc2ccc(S(=O)(=O)N3CCCCCC3)cc21 the results were Scp-1 inhibitor -4, LMPTP block 0, DNMT1 inh -2, NadD block -5, SUMO1-SIM PPI -3 and STEP block -2.
Screening COc1ccc(S(=O)(=O)NCc2csc(-c3cccnc3)n2)cc1 returned Scp-1 inhibitor -5, LMPTP block -1, DNMT1 inh 2, NadD block 0, SUMO1-SIM PPI 43* and STEP block -2.
`Cc1cc(C)c(NC(=O)CNC(=O)Cc2ccc(S(=O)(=O)N3CCOCC3)s2)c(C)c1` gave Scp-1 inhibitor 4, LMPTP block -1, DNMT1 inh -10, NadD block 4, SUMO1-SIM PPI -7 and STEP block -1.
For C/C(=N\NS(=O)(=O)c1ccc(C)c([N+](=O)[O-])c1)c1cccs1 the results were Scp-1 inhibitor -5, LMPTP block 0, DNMT1 inh -2, NadD block -1, SUMO1-SIM PPI -10 and STEP block -2.
For C[C@H](NC(=O)c1ncn(Cc2ccccc2)c1C(=O)N[C@@H](C)c1ccccc1)c1ccccc1 the results were Scp-1 inhibitor -7, LMPTP block 1, DNMT1 inh -17, NadD block -5, SUMO1-SIM PPI -4 and STEP block 2.
`COc1ccc(-c2csc(N3CCN(c4cc(C)nc5ccccc45)CC3)n2)cc1OC` gave Scp-1 inhibitor 3, LMPTP block 84*, DNMT1 inh -10, NadD block 2, SUMO1-SIM PPI -13 and STEP block 3.
`Cc1ccc(O)c(N=CC2=C(O)c3ccccc3C2=O)c1` gave Scp-1 inhibitor -10, LMPTP block 4, DNMT1 inh 57*, NadD block 10, SUMO1-SIM PPI 15 and STEP block 2.
For COc1ccc(/C=C/C(=O)OCC(=O)NCC2CCCO2)cc1 (stereo not given) the results were Scp-1 inhibitor 3, LMPTP block 0, DNMT1 inh 0, NadD block -8, SUMO1-SIM PPI -9 and STEP block 1.
`O=C(Nc1c[nH]c(=O)[nH]c1=O)c1ccc2c(c1)C(=O)N(c1cccc([N+](=O)[O-])c1)C2=O` gave Scp-1 inhibitor 38, LMPTP block 16, DNMT1 inh 58*, NadD block 10, SUMO1-SIM PPI 5 and STEP block 6.
COc1ccc(S[C@@H](CCN2CC[C@H](O)CCC2=O)c2ccccc2)cc1 was read as Scp-1 inhibitor -5, LMPTP block -2, DNMT1 inh 5, NadD block -2, SUMO1-SIM PPI 6 and STEP block 0.
CCCCn1nc(NC(=O)COC)c2cc3ccc(C)cc3nc21 was read as Scp-1 inhibitor 52*, LMPTP block 2, DNMT1 inh 12, NadD block 8, SUMO1-SIM PPI -6 and STEP block -6.
`O=C(O)c1ccc2c(c1)C1C=CCC1C(c1cc3c(cc1Br)OCO3)N2` (stereo not given) gave Scp-1 inhibitor 14, LMPTP block 5, DNMT1 inh 12, NadD block 7, SUMO1-SIM PPI 10 and STEP block -3.
Screening C[C@@H]1Cc2c(O)c(O)cc(O)c2C(=O)O1 returned Scp-1 inhibitor 26, LMPTP block 0, DNMT1 inh 39, NadD block -2, SUMO1-SIM PPI 2 and STEP block 4.
For COc1cccc(Cn2cnc3c(NS(=O)(=O)c4cccc(Cl)c4Cl)c(C)c(C)cc32)c1 the results were Scp-1 inhibitor 9, LMPTP block 3, DNMT1 inh -17, NadD block 30*, SUMO1-SIM PPI -3 and STEP block -2.
`CCC(C)(C)NC(=O)CN(CC1CCCO1)C(=O)CCC(=O)Nc1nccs1` (stereo not given) gave Scp-1 inhibitor 22, LMPTP block 1, DNMT1 inh 0, NadD block 5, SUMO1-SIM PPI 47* and STEP block -1.
Cn1cnnc1SCc1ccc(C(=O)N=Nc2c(O)n(Cc3ccc(Cl)cc3)c3ccccc23)cc1 was read as Scp-1 inhibitor 9, LMPTP block 11, DNMT1 inh -16, NadD block 35*, SUMO1-SIM PPI 9 and STEP block 8.
For CCn1c(SCC(=O)Nc2ccc(C)cc2)nnc1-c1ccc(O)cc1 the results were Scp-1 inhibitor 19, LMPTP block -2, DNMT1 inh 0, NadD block -4, SUMO1-SIM PPI 44* and STEP block -1.
Screening NC1=NC2(CCN(Cc3ccccc3)CC2)n2c(nc3ccccc32)N1 returned Scp-1 inhibitor -7, LMPTP block 49*, DNMT1 inh 3, NadD block -5, SUMO1-SIM PPI -4 and STEP block 2.
